Measurements published in article PMC8519014 (Journal of pharmaceutical and biomedical analysis, 2017).
Counter-ions that a name gives are not always drawn.

Assay: Mice pharmacokinetic study after oral administration of a mixture of 11 TKIs
Format: in vivo, FVB wild-type mice
Settings: for concentration at 15 min / concentration at 30 min / concentration at 45 min / concentration at 60 min / concentration at 120 min / concentration at 240 min / Cmax / Tmax / AUC(0-t): 1 mg/kg; for Tmax: oral gavage 1 mg/kg each as a mixture of 11 TKIs, FVB wild-type mice, blood, n = 4
Summary of the method: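 Male FVB mice (25–30 g, 10–12 weeks) fasted overnight with water, then oral gavage of an 11-TKI cassette in oral suspension vehicle (0.06 mg/ml each), 1 mg/kg. Tail-tip blood (~15 μl, heparinized) taken at 15–1440 min (nine points). Quantified by UHPLC BEH C18–ESI triple-quadrupole MS/MS against blank-blood calibrants (acetonitrile/testosterone IS precipitation). Non-compartmental parameters, n = 4.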

[1] = male, FVB wild-type, mouse, whole blood, po
[2] = male, FVB wild-type, mouse, whole blood, po, Tmax

concentration at 15 min [1] | concentration at 30 min [1] | concentration at 45 min [1] | concentration at 60 min [1] | concentration at 120 min [1] | concentration at 240 min [1] | Cmax [1] | Tmax [2] | Detection in blood after oral dosing (oral 1 mg/kg as mixture of 11 TKIs, mice) | AUC(0-t) [1] | Tmax | Systemic exposure (AUC) relative to sorafenib (pazopanib AUC versus sorafenib AUC, oral 1 mg/kg as mixture of 11 TKIs, mice) | Structure (SMILES)
24.7 ± 22 ng/mL | 32.4 ± 28.1 ng/mL | 36.7 ± 41.5 ng/mL | 33.2 ± 42.7 ng/mL | 21.8 ± 25.5 ng/mL | 32.7 ± 26.3 ng/mL |  |  |  |  |  |  | COc1cc2ncnc(Nc3ccc(F)c(Cl)c3)c2cc1OCCCN1CCOCC1 [Gefitinib, gefitinib]
51.7 ± 40 ng/mL | 42.7 ± 19.3 ng/mL | 46.1 ± 39.6 ng/mL | 34.2 ± 37.3 ng/mL | 11.1 ± 16.4 ng/mL | 4.8 ± 26.8 ng/mL |  |  |  |  |  |  | CNC(=O)c1ccccc1Sc1ccc2c(/C=C/c3ccccn3)n[nH]c2c1 [Axitinib, axitinib]
147 ± 62.2 ng/mL | 124 ± 45 ng/mL | 120 ± 97.6 ng/mL | 87.6 ± 87.6 ng/mL | 23 ± 37.7 ng/mL | 14.4 ± 24.9 ng/mL | 147 ± 62.2 ng/mL | 0.25 h |  |  |  |  | C#Cc1cccc(Nc2ncnc3cc(OCCOC)c(OCCOC)cc23)c1 [Erlotinib, erlotinib hydrochloride]
9.1 ± 18.2 ng/mL | 21.5 ± 19.2 ng/mL | 34.3 ± 41.6 ng/mL | 24.8 ± 49.7 ng/mL | 18.4 ± 23.1 ng/mL | 10.1 ± 20.2 ng/mL |  |  |  |  |  |  | Cc1nc(Nc2ncc(C(=O)Nc3c(C)cccc3Cl)s2)cc(N2CCN(CCO)CC2)n1 [Dasatinib, dasatinib]
62.1 ± 32.8 ng/mL | 59.1 ± 31.4 ng/mL | 69 ± 37.2 ng/mL | 68.8 ± 26.8 ng/mL | 67.3 ± 64.3 ng/mL | 34.6 ± 33.1 ng/mL |  |  |  |  |  |  | Cc1cn(-c2cc(NC(=O)c3ccc(C)c(Nc4nccc(-c5cccnc5)n4)c3)cc(C(F)(F)F)c2)cn1 [Nilotinib, nilotinib]
 |  |  |  |  |  |  |  | not detected |  |  |  | CN(C)C/C=C/C(=O)Nc1cc2c(Nc3ccc(F)c(Cl)c3)ncnc2cc1O[C@H]1CCOC1 [Afatinib, afatinib]
 |  |  |  |  |  | 717 ± 206 ng/mL | ~1.62 h |  | 4150 ng·h/mL | 1.62 ± 1.11 h | 7.5 times | Cc1ccc(Nc2nccc(N(C)c3ccc4c(C)n(C)nc4c3)n2)cc1S(N)(=O)=O [Pazopanib, pazopanib hydrochloride]
53.1 ± 20.1 ng/mL | 55.7 ± 28.6 ng/mL | 68.8 ± 63.8 ng/mL | 48.1 ± 56.9 ng/mL | 19.9 ± 19 ng/mL | 11.1 ± 19.2 ng/mL |  |  |  |  |  |  | Cc1ccc(NC(=O)c2ccc(CN3CCN(C)CC3)cc2)cc1Nc1nccc(-c2cccnc2)n1 [Imatinib]
9.4 ± 12.1 ng/mL | 18.4 ± 10.6 ng/mL | 22.8 ± 18.9 ng/mL | 12.7 ± 20 ng/mL | 14.7 ± 15.8 ng/mL |  |  |  |  |  |  |  | CCN(CC)CCNC(=O)c1c(C)[nH]c(/C=C2\C(=O)Nc3ccc(F)cc32)c1C [Sunitinib, sunitinib malate]
8.8 ± 12.7 ng/mL | 16.3 ± 28.2 ng/mL | 21.4 ± 25.6 ng/mL | 21.2 ± 25.7 ng/mL | 20.1 ± 28.2 ng/mL | 18.1 ± 25.4 ng/mL |  |  |  |  |  |  | CS(=O)(=O)CCNCc1ccc(-c2ccc3ncnc(Nc4ccc(OCc5cccc(F)c5)c(Cl)c4)c3c2)o1 [Lapatinib, lapatinib]
 |  |  |  |  |  | 154 ± 30.4 ng/mL | 1 h |  | 558 ng·h/mL |  |  | CNC(=O)c1cc(Oc2ccc(NC(=O)Nc3ccc(Cl)c(C(F)(F)F)c3)cc2)ccn1 [Sorafenib, sorafenib tosylate]
